Measured values reported in ChEMBL document CHEMBL3414496, “Synthesis and biological evaluation of novel 2-heteroarylimino-1,3-thiazolidin-4-ones as potential anti-tumor agents” (Eur J Med Chem, 2015).
Activity calls are given as the source filed them. No cut-off for these calls is given here.

Assays:
[1] = system: HT-29; test: Induction of cell cycle arrest in human HT-29 cells assessed as accumulation at G2/M phase by propidium iodide staining based flow cytometry (reference value: 30 +/- 2%); type: functional
[2] = system: HT-29; test: Reduction in cell viability of human HT-29 cells assessed as reduction in living cell level at cytotoxic IC50 level after 24 to 48 hrs by DCF-DA and propidium iodide staining based flow cytometry; type: functional
Outline: (§1)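 HT29 cells treated two days after seeding, then loaded together with 50 µM DCF-DA and 25 µg/mL propidium iodide for 15 min at 37°C. Cells trypsinised, washed and resuspended in PBS; 30 000 cells per sample read by flow cytometry (FL-1, FL-3). Viable cells (PI-negative, DCF-positive) given as % of total events. Triplicates, two independent experiments.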

[3] = system: HT-29; test: Induction of Nrf2 expression in human HT-29 cells nuclei homogenates over 1 to 6 hrs by Western blotting method; type: functional, cell-based
Outline: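 HT29 cells treated and fractionated, and nuclear homogenates immunoblotted with anti-Nrf2 (1:500) after SDS-PAGE and nitrocellulose transfer. Primary antibody overnight at 4°C, HRP secondary and chemiluminescence. Blots stripped and reprobed for GAPDH (1:10 000) for normalization, with the DMSO ratio set to 1.00. Representative of three independent experiments.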

[4] = system: HT-29; test: Induction of GCL expression in human HT-29 cells at 3.8 uM after 24 hrs by Western blotting method; type: functional
Outline: (§2)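 HT29 whole-cell lysates in Hepes/KOH pH 7.5 with EDTA, KCl, NP40, DTT, protease inhibitors; 50 µg protein on 10–15% SDS-PAGE, nitrocellulose, overnight 4°C primary antibody (GCL 1:500, HO-1 1:1000), HRP secondary, chemiluminescence. Bands normalized to GAPDH (1:10 000), DMSO ratio set at 1.00; representative of three independent experiments.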

[5] = system: HT-29; test: Induction of ROS generation in human HT-29 cells at cytotoxic IC50 level after 1 hr by DCF-DA staining based fluorescence assay; type: functional, cell-based
Outline: (§3)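 HT29 cells treated two days after seeding, then loaded with 50 µM DCF-DA for 15 min at 37°C. Cells trypsinized, washed and resuspended in PBS, and 30 000 cells/sample read by flow cytometry (FL-1). Expressed as % of DMSO-treated cells; […] for 1 h served as positive control. Triplicates from three independent experiments.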

[6] = system: HT-29; test: Induction of ROS generation in human HT-29 cells at cytotoxic IC50 level after 6 hrs by DCF-DA staining based fluorescence assay; type: functional, cell-based; outline: as §3
[7] = system: HT-29; test: Induction of NQO1 expression in human HT-29 cells at 1.5 uM after 4 hrs by Western blotting method; type: functional
Outline: (§4)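 Whole-cell lysates from treated HT29 cells in pH 7.5 Hepes/KOH buffer with EDTA, KCl, Igepal, DTT and protease inhibitors. 50 µg protein run on 10-15% SDS-PAGE and transferred to nitrocellulose. Probed overnight at 4°C with anti-HO-1 (1:1 000), anti-NQO1 (1:1 000) or anti-GCL (1:500), then HRP secondary for 45 min and chemiluminescence. Bands normalized to GAPDH (1:10 000), with the DMSO ratio set to 1.00. Representative of three experiments.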

[8] = system: HT-29; test: Induction of GCL expression in human HT-29 cells at 2.5 uM after 24 hrs by Western blotting method; type: functional; outline: as §2
[9] = system: HT-29; test: Induction of NQO1 expression in human HT-29 cells at 2.5 uM after 24 hrs by Western blotting method; type: functional; outline: as §4
[10] = system: HT-29; test: Induction of NQO1 expression in human HT-29 cells at 2.5 uM after 6 hrs by Western blotting method; type: functional; outline: as §4
[11] = system: HT-29; test: Reduction in cell viability of human HT-29 cells assessed as reduction in living cell level at 2.5 uM after 24 to 48 hrs by DCF-DA and propidium iodide staining based flow cytometry; type: functional; outline: as §1
[12] = system: HT-29; test: Induction of GCL expression in human HT-29 cells at 2.5 uM after 4 hrs by Western blotting method; type: functional; outline: as §2
[13] = system: HT-29; test: Reduction in cell growth of human HT-29 cells at 2.5 uM after 3 days by trypan blue dye exclusion assay; type: functional, cell-based
Outline: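 HT29 cells treated daily from 48 h after seeding, over three days with daily medium changes, in 0.1% (v/v) DMSO vehicle. Cells trypsinised, mixed 1:1 with 0.04% trypan blue, and living cells counted by haemocytometer under microscope. Mitotic index is treated count relative to DMSO control. Triplicate determinations, two independent experiments, mean ± S.E.M.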

[14] = system: HT-29; test: Growth inhibition of human HT-29 cells at 2.5 uM after 3 days by trypan blue dye exclusion assay; type: functional; details: HT-29, 72 h, read-out: GI
Outline: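 HT29 cells treated 48 h after seeding, dosed daily with daily medium change over three days; drug diluted in DMSO, controls 0.1% (v/v) DMSO. Cells trypsinized, mixed 1:1 with 0.04% trypan blue, live cells counted by hematimeter. Reported as mitotic index (treated/DMSO count); triplicates from two independent experiments.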

[15] = system: HT-29; test: Induction of HO1 expression in human HT-29 cells at 2.5 uM after 4 hrs by Western blotting method; type: functional; outline: as §2
[16] = system: HT-29; test: Induction of NQO1 expression in human HT-29 cells at 2.5 uM after 2 hrs by Western blotting method; type: functional; outline: as §4
[17] = system: HT-29; test: Induction of GCL expression in human HT-29 cells at 2.5 uM after 2 hrs by Western blotting method; type: functional; outline: as §2
[18] = system: HT-29; test: Induction of GCL expression in human HT-29 cells at 2.5 uM after 6 hrs by Western blotting method; type: functional; outline: as §2
[19] = system: HT-29; test: Induction of cell cycle arrest in human HT-29 cells assessed as accumulation at subG1 phase by propidium iodide staining based flow cytometry (reference value: 2.3 +/- 0.1%); type: functional
[20] = system: HT-29; test: Induction of NQO1 expression in human HT-29 cells at 2.5 uM after 4 hrs by Western blotting method; type: functional; outline: as §4
[21] = system: HT-29; test: Induction of cell cycle arrest in human HT-29 cells assessed as accumulation at G2/M phase by propidium iodide staining based flow cytometry (reference value: 11.3 +/- 1%); type: functional
[22] = system: HT-29; test: Induction of HO1 expression in human HT-29 cells at 2.5 uM after 24 hrs by Western blotting method; type: functional; outline: as §2
[23] = system: HT-29; test: Induction of cell cycle arrest in human HT-29 cells assessed as accumulation at G0/G1 phase by propidium iodide staining based flow cytometry (reference value: 67.7 +/- 0.5%); type: functional
[24] = system: HT-29; test: Induction of HO1 expression in human HT-29 cells at 2.5 uM after 6 hrs by Western blotting method; type: functional; outline: as §2
[25] = system: HT-29; test: Induction of HO1 expression in human HT-29 cells at 2.5 uM after 2 hrs by Western blotting method; type: functional; outline: as §2
[26] = system: HT-29; test: Induction of GCL expression in human HT-29 cells at 6.4 uM after 24 hrs by Western blotting method; type: functional; outline: as §2
[27] = system: HT-29; test: Induction of GCL expression in human HT-29 cells at 6.4 uM after 2 hrs by Western blotting method; type: functional; outline: as §2
[28] = system: HT-29; test: Induction of HO1 expression in human HT-29 cells at 6.4 uM after 6 hrs by Western blotting method; type: functional; outline: as §2
[29] = system: HT-29; test: Induction of NQO1 expression in human HT-29 cells at 6.4 uM after 2 hrs by Western blotting method; type: functional; outline: as §4
[30] = system: HT-29; test: Induction of NQO1 expression in human HT-29 cells at 6.4 uM after 6 hrs by Western blotting method; type: functional; outline: as §4

Compound	Activity [1]	inhibition [2]	Activity [3]	Activity [5]	Activity [6]	fold change (FC) [8]	fold change (FC) [9]	fold change (FC) [10]	inhibition [11]	fold change (FC) [12]	inhibition [13]	inhibition of growth at 2.5 µM [14]	fold change (FC) [15]	fold change (FC) [16]	fold change (FC) [17]	fold change (FC) [18]	Activity [19]	fold change (FC) [20]	Activity [21]	fold change (FC) [22]	also measured
COc1ccc(/C=C2\S/C(=N\c3csc(-c4ccc(Cl)cc4)c3)NC2=O)cc1	80.6%	Active	inactive	Active	inactive	–	–	–	–	–	–	–	–	–	–	–	–	–	–	–	fold change (FC) [4]: 1.55
CN(C)c1ccc(/C=C2\S/C(=N\c3csc(-c4ccc(Cl)cc4)c3)NC2=O)cc1	83.7%	Active	inactive	–	–	–	–	–	–	–	–	–	–	–	–	–	–	–	–	–	fold change (FC) [7]: 1.06
CN(C)c1ccc(/C=C2\S/C(=N\c3nc(-c4ccc(Cl)cc4)cs3)NC2=O)cc1	–	–	inactive	–	–	1.18	0.78	0.72	Active	0.99	Active	90%	1	0.93	0.98	1.2	16.2%	0.67	18.7%	1	Activity [23]: 60.6%; fold change (FC) [24]: 1; fold change (FC) [25]: 1
Cc1ccc(/C=C2\S/C(=N\c3csc(-c4ccc(Cl)cc4)c3)NC2=O)cc1	84%	Active	inactive	–	–	–	–	–	–	–	–	–	–	–	–	–	–	–	–	–	fold change (FC) [26]: 0.97; fold change (FC) [27]: 1.93; fold change (FC) [28]: 1; fold change (FC) [29]: 2.23; fold change (FC) [30]: 1.86
COc1ccc(/C=C2\S/C(=N\c3nc(-c4ccc(Cl)cc4)cs3)NC2=O)cc1	–	–	inactive	–	–	0.98	0.85	0.96	Active	0.87	Active	90%	1	1.07	1.06	0.86	20.9%	0.85	24.1%	1	Activity [23]: 58.7%; fold change (FC) [24]: 1; fold change (FC) [25]: 1
COc1ccc(/C=C2\S/C(=N\c3csc(-c4ccc(Cl)cc4)c3)NC2=O)cc1OC	86.4%	Active	–	Active	inactive	–	–	–	–	–	–	–	–	–	–	–	–	–	–	–	–
